Laboratory results as given in ChEMBL document CHEMBL1157237, “Methanolysis products of disorazole A1” (J Nat Prod, 2006).

Assays:
Type in all cases: functional, cell-based
[1] = system: CCRF-CEM; assay: Antiproliferative activity against human CCRF-CEM cells after 72 hrs by celltitre assay
Summary of the method: (§1)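 Cultured in RPMI 1640 with 5% FBS at 37 °C and 5% CO2. Seeded in duplicate at about 5000 cells/well and incubated 24 h before 10-fold serial compound dilutions were added for 72 h. Viability measured by CellTiter-Glo luminescence. IC50 = concentration inhibiting growth by 50%.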

[2] = system: MCF7; assay: Antiproliferative activity against human MCF7 cells after 72 hrs by celltitre assay; details: MCF7, 72 h
Summary of the method: (§2)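 Cells grown in RPMI 1640 with 10% FBS at 37 °C under 5% CO2, seeded in duplicate at about 5000 cells/well and left 24 h. Compounds then added as 10-fold serial dilutions for 72 h. Viability read by CellTiter-Glo luminescence. IC50 taken as the concentration giving 50% inhibition of cell growth.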

[3] = system: A549; assay: Antiproliferative activity against human A549 cells after 72 hrs by celltitre assay; details: A549, 72 h; summary of the method: as §2
[4] = Antiproliferative activity against human multidrug-resistant P-glycoprotein expressing NCI/ADR cells after 72 hrs by celltitre assay; details: NCI/ADR-RES; summary of the method: as §2
[5] = system: CCRF-CEM; assay: Antiproliferative activity against human multidrug-resistant P-glycoprotein expressing CCRF-CEM/PTX cells after 72 hrs by celltitre assay; summary of the method: as §1

| Compound | IC50 [1] [nM] | IC50 [2] [nM] | IC50 [3] [nM] | IC50 [4] [nM] | IC50 [5] [nM] |
| --- | --- | --- | --- | --- | --- |
| C/C=C/[C@H](O)C(C)(C)[C@@H]1C\C=C/C=C\C=C\[C@H](OC)Cc2nc(co2)C(=O)O[C@H](C(C)(C)[C@@H](O)/C=C/C)C/C=C\[C@@H](O)/C=C/C(OC)/C=C\c2nc(co2)C(=O)O1 (stereo not given in full) | 0.33 | 0.62 | 0.73 | 28 | 1.3 |
| C/C=C/[C@H](O)C(C)(C)[C@@H]1C\C=C/C=C\C=C\[C@H](OC)Cc2nc(co2)C(=O)O[C@H](C(C)(C)[C@@H](O)/C=C/C)C/C=C\[C@@H](O)C(OC)/C=C/C=C\c2nc(co2)C(=O)O1 (stereo not given in full) | 0.11 | 0.24 | 0.25 | 2.8 | 0.24 |
| C/C=C/[C@H](O)C(C)(C)[C@@H]1C\C=C/C=C\C=C\[C@H](OC)Cc2nc(co2)C(=O)O[C@H](C(C)(C)[C@@H](O)/C=C/C)C/C=C\[C@H]2O[C@H]2/C=C/C=C\c2nc(co2)C(=O)O1 [DISORAZOLE A1] | 0.07 | 0.25 | 0.31 | 0.52 | 0.066 |
